Measured values reported in ChEMBL document CHEMBL3414481, “Discovery of highly selective brain-penetrant vasopressin 1a antagonists for the potential treatment of autism via a chemogenomic and scaffold hopping approach” (J Med Chem, 2015).
Values after ≈ are worked out from the molar mass of the structure shown.

How the values were obtained:
Vasopressin V1a receptor [1] = biological target: Vasopressin V1a receptor (Mus musculus, UniProt Q62463); experiment: Displacement of [3H]-vasopressin from mouse vasopressin 1a receptor expressed in HEK293 cell membranes after 1 hr by scintillation proximity assay
Method in brief: (§1)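 Radioligand competition binding; affinity reported as Ki.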

[2] = Volume of distribution at steady state in mouse at 2 mg/kg, iv; format: ADME, organism-based; design: dose 2 mg/kg, route intravenous; conditions: in vivo, read-out: Vdss
[3] = Activity at human P-gp assessed as drug transport; format: ADME
Homo sapiens [4] = organism: Homo sapiens; experiment: Selectivity ratio of Ki for human vasopressin V2 receptor to Ki for human vasopressin 1a receptor
Method in brief: (§2)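 Ratio of the Ki at hV2 or hOTR to the hV1a Ki. Each Ki came from a radioligand competition binding assay.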

[5] = Clearance in mouse at 2 mg/kg, iv; format: ADME, organism-based; design: dose 2 mg/kg, route intravenous; conditions: in vivo
[6] = Solubility of the compound in phosphate buffer at pH 6.5 incubated for 1 hr with stirring followed by 2 hrs of shaking by Lysa assay; format: physicochemical
Vasopressin V1a receptor [7] = biological target: T1, Vasopressin V1a receptor (Homo sapiens, UniProt P37288); experiment: Antagonist activity at human vasopressin 1a receptor expressed in CHO cells assessed as inhibition of vasopressin-induced calcium flux preincubated for 20 mins followed by vasopressin induction measured for 5 mins by FLIPR assay; format: functional, cell-based
Method in brief: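 Functional antagonist calcium-flux read-out; value reported as apparent affinity (Kb).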
Target sequence in this assay (P37288 whole entry, looked up): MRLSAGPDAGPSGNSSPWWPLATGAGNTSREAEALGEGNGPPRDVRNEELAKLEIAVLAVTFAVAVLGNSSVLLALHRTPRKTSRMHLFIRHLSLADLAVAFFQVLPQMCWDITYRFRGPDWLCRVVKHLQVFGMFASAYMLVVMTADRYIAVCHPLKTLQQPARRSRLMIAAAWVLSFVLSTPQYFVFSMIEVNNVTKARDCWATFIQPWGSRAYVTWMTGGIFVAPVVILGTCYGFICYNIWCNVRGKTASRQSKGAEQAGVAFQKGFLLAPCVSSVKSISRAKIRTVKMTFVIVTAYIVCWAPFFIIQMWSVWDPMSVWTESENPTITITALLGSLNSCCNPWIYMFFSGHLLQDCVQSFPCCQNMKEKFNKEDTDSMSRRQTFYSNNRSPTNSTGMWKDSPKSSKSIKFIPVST

Homo sapiens [8] = organism: Homo sapiens; experiment: Selectivity ratio of Ki for human oxytocin receptor to Ki for human vasopressin 1a receptor; method in brief: as §2
[9] = Ratio of drug level in brain to plasma in mouse at 10 mg/kg, po; format: ADME, organism-based; design: dose 10 mg/kg, route oral; conditions: read-out: BPR
Vasopressin V1a receptor [10] = biological target: T1, Vasopressin V1a receptor; experiment: Displacement of [3H]-vasopressin from human vasopressin 1a receptor expressed in HEK293 cell membranes after 1 hr by scintillation proximity assay; method in brief: as §1
Target sequence in this assay (P37288 whole entry): as the sequence (P37288 whole entry, looked up) above

[11] = Octanol-buffer partition co-efficient, log D of the compound after 24 hrs by high-throughput shake-flask method; format: physicochemical
Vasopressin V2 receptor = Vasopressin V2 receptor (Homo sapiens, UniProt P30518); experiment: Displacement of [3H]-vasopressin from human vasopressin V2 receptor expressed in HEK293 cell membranes after 1 hr by scintillation proximity assay
Oxytocin receptor = biological target: T2, Oxytocin receptor (Homo sapiens, UniProt P30559); experiment: Displacement of [3H]-oxytocin from human oxytocin receptor expressed in HEK cell membranes after 1 hr by scintillation proximity assay; design: species or system HEK293
T2 sequence (P30559 whole entry): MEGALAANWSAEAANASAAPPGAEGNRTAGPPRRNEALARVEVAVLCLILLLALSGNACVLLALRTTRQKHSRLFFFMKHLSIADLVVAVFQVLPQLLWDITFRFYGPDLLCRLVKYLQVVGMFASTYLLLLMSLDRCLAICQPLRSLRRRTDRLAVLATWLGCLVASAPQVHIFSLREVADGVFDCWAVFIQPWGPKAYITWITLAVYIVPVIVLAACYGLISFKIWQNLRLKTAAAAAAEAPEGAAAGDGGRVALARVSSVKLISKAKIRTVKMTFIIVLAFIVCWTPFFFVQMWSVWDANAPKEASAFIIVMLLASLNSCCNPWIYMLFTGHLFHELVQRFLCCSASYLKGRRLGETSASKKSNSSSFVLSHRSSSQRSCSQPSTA

Vasopressin V1b receptor = biological target: T3, Vasopressin V1b receptor (Homo sapiens, UniProt P47901); experiment: Displacement of [3H]-vasopressin from human vasopressin 1b receptor after 1 hr by scintillation proximity assay
T3 sequence (P47901 whole entry): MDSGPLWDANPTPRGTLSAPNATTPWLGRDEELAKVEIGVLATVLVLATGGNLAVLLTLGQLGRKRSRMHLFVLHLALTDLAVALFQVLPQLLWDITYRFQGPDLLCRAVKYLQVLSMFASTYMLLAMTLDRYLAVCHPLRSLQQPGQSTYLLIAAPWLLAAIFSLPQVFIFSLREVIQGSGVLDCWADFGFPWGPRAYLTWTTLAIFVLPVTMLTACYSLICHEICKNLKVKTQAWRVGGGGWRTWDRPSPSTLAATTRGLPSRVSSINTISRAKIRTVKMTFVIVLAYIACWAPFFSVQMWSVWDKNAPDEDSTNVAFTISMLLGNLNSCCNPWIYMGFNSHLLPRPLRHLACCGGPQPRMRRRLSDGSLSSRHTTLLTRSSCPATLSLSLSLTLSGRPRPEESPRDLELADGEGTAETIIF

Mus musculus [12] = experiment: Inhibition of arginine vasopressin-induced scratching in icv dosed NMRI mouse administered 5 mins prior to arginine vasopressin challenge measured for 5 mins; format: functional, organism-based
Method in brief: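 Mice received the compound i.c.v. at three doses or vehicle before centrally given AVP. AVP-induced scratching was scored and expressed as % of maximal response.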

Mus musculus [13] = experiment: Inhibition of arginine vasopressin-induced scratching in ip dosed NMRI mouse administered 30 mins prior to arginine vasopressin challenge measured for 5 mins; format: functional, organism-based
Method in brief: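 Mice received the compound i.p. at 0.3, 1, 3, 10 or 30 mg/kg or vehicle before centrally given AVP. AVP-induced scratching was scored and expressed as % of maximal response.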

Chain of Vasopressin V1a receptor (Mus musculus, UniProt Q62463) (Q62463 whole entry): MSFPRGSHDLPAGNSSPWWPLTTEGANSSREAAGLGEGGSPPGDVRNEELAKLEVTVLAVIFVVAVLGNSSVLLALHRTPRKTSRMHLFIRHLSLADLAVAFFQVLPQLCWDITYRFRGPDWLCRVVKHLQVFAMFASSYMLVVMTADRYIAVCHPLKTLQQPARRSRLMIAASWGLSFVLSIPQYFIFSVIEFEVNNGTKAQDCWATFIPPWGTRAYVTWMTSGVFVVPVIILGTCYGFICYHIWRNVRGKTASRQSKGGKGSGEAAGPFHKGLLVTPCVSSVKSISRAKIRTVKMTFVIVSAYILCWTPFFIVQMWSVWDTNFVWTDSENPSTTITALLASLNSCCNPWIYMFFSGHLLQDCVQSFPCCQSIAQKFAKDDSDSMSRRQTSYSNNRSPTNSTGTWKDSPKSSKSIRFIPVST
Chain of Vasopressin V2 receptor (P30518 whole entry): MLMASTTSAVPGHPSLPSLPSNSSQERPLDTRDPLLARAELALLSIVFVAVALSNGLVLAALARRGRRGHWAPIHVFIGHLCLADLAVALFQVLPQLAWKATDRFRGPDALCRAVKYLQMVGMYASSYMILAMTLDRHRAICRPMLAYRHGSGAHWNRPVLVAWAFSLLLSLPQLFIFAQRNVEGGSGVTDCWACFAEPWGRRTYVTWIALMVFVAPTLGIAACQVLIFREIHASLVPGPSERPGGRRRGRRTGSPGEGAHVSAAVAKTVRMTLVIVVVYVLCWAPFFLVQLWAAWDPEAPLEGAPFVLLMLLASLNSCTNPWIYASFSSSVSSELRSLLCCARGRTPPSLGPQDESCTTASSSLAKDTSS

Compound	Ki (Vasopressin V1a receptor [1]; read-out: Ki) [nM]	solubility at 3 h [6] [µg/mL]	Kb (Vasopressin V1a receptor [7]) [nM]	Ki (Vasopressin V1a receptor [10]; read-out: Ki) [nM]	further results
CN(C)CCn1cc(C(=O)N2CCC3(CC2)OCc2ccccc23)c2ccc(Cl)cc21 [RO-5028442]	39	205 (≈ 468 µM)	2.6		Vd [2]: 5.8 L/kg; Activity [3]: Not Active; Ratio Ki (Homo sapiens [4]): > 30000; clearance [5]: 91 mL/min/kg; Ratio Ki (Homo sapiens [8]): 9890; Kp [9]: 1.4
O=C(c1c[nH]c2cc(Cl)ccc12)N1CCC2(CC1)OCc1ncccc12	4820		7.8	39	
O=C(c1c[nH]c2cc(Cl)ccc12)N1CCC2(CC1)c1ccccc1CS2(=O)=O	5890		11	24	
O=C(c1c[nH]c2cc(Cl)ccc12)N1CCN(c2ccccc2Cl)CC1	1970		193	118	
Cc1c(C(=O)N2CCC(O)(Cc3ccccc3)CC2)c2ccccc2n1C(=O)c1ccccc1				3900	
O=C1OC2(CCN(C(=O)c3c[nH]c4cc(Cl)ccc34)CC2)c2ccccc21			5	5	Ki (Vasopressin V1a receptor [1]; hek293): Not Active
O=C(c1c[nH]c2cc(Cl)ccc12)N1CCC2(CC1)OCc1cccnc12	1020		1.8	5	
Cc1c(C(=O)N2CCC3(CC2)OCc2ccccc23)c2ccccc2n1Cc1ccccc1	210	< 1	3.6	2	logD at 24 h [11]: > 3; Ki (Vasopressin V2 receptor): 9310 nM; Ki (Oxytocin receptor; hek293): Not Active
CCOc1ccc2ccccc2c1C(=O)N1CCC2(CC1)OCc1ccccc12				81	Ki (Vasopressin V1b receptor): Not Active
CN1CCC(n2cc(C(=O)N3CCC4(CC3)OCc3ccccc34)c3ccc(Cl)cc32)CC1	11	12 (≈ 25.9 µM)	3.3	4	Vd [2]: 7.2 L/kg; Activity [3]: Not Active; Ratio Ki (Homo sapiens [4]): > 6750; clearance [5]: 52 mL/min/kg; Ratio Ki (Homo sapiens [8]): 1200; Kp [9]: 1
COc1ccccc1C(=O)N1CCC(O)(Cc2ccccc2)CC1					Ki (Vasopressin V1a receptor [10]; hek293): Not Active
O=C(c1cccc2ccccc12)N1CCC(O)(Cc2ccccc2)CC1				6620	
O=C(c1c[nH]c2cc(Cl)ccc12)N1CCC(n2c(=O)[nH]c3ccccc32)CC1	2390		14	8	
Cc1c(C(=O)N2CCC(O)(Cc3ccccc3)CC2)c2ccccc2n1Cc1ccccc1				295	
CN(C)C(=O)Cn1cc(C(=O)N2CCC3(CC2)OCc2ccccc23)c2ccc(Cl)cc21	14	56 (≈ 124 µM)	0.1		Vd [2]: 1.2 L/kg; Activity [3]: Active; clearance [5]: 40 mL/min/kg; Kp [9]: 0.05
Cc1c(C(=O)N2CCC(O)(Cc3ccccc3)CC2)c2ccccc2n1S(=O)(=O)c1ccccc1				4990	
CN1CCC[C@H]1Cn1cc(C(=O)N2CCC3(CC2)OCc2ccccc23)c2ccc(Cl)cc21	13	140 (≈ 302 µM)	0.5	1	Vd [2]: 2.6 L/kg; Activity [3]: Not Active; Ratio Ki (Homo sapiens [4]): 6070; clearance [5]: 67 mL/min/kg; Ratio Ki (Homo sapiens [8]): 1980; Kp [9]: 2
CN1CCN(C(=O)Cn2cc(C(=O)N3CCC4(CC3)OCc3ccccc34)c3ccc(Cl)cc32)CC1	41	193 (≈ 381 µM)	0.2	1	inhibition (Mus musculus [12]): Dose-dependent effect; Vd [2]: 1.5 L/kg; Ratio Ki (Homo sapiens [4]): > 60000; clearance [5]: 39 mL/min/kg; Ratio Ki (Homo sapiens [8]): 9160; Kp [9]: 0.07
CN(C)CCNC(=O)Cn1cc(C(=O)N2CCC3(CC2)OCc2ccccc23)c2ccc(Cl)cc21	177	> 650	0.7	2	Vd [2]: 4.9 L/kg; Activity [3]: Active; inhibition (Mus musculus [13]): Dose-dependent effect; Ratio Ki (Homo sapiens [4]): 11800; clearance [5]: 14 mL/min/kg; Ratio Ki (Homo sapiens [8]): 5690; Kp [9]: 0.1
O=C(c1c[nH]c2ccccc12)N1CCC2(CC1)OCc1ccccc12	6620	17 (≈ 51.1 µM)		32	logD at 24 h [11]: > 3
O=C1Nc2ccccc2C2(CCN(C(=O)c3c[nH]c4cc(Cl)ccc34)CC2)O1			38		Ki (Vasopressin V1a receptor [1]; hek293): Not Active
O=C(c1cn(C[C@@H]2CCCN2)c2cc(Cl)ccc12)N1CCC2(CC1)OCc1ccccc12	125	108 (≈ 240 µM)	1.4	1.4	Vd [2]: 6.8 L/kg; Activity [3]: Active; Ratio Ki (Homo sapiens [4]): > 19300; clearance [5]: 32 mL/min/kg; Ratio Ki (Homo sapiens [8]): 1510; Kp [9]: 0.05
O=C(c1c[nH]c2cc(Cl)ccc12)N1CCC2(CC1)OCc1ccncc12	2980		4.2	9	
CCOc1ccc2ccccc2c1C(=O)N1CCC(O)(Cc2ccccc2)CC1				2830	Ki (Vasopressin V1b receptor; read-out: Ki): 12000 nM
O=C(c1c[nH]c2cc(Cl)ccc12)N1CCC2(CC1)COc1ccccc12			72	16	Ki (Vasopressin V1a receptor [1]; hek293): Not Active
O=C(c1c[nH]c2cc(Cl)ccc12)N1CCC(c2ccccc2)CC1	1490		43	23	
O=C(c1c[nH]c2cc(Cl)ccc12)N1CCC2(CC1)CNc1ccccc12	5890		20		
O=C(c1c[nH]c2cc(Cl)ccc12)N1CCC2(CC1)OCc1ccccc12	1010	4 (≈ 10.9 µM)	2.9	4	logD at 24 h [11]: 3.7; Ki (Vasopressin V2 receptor): > 27000 nM; Activity [3]: Not Active; Ratio Ki (Homo sapiens [4]): > 6750; Ki (Oxytocin receptor; read-out: Ki): 7520 nM; Ratio Ki (Homo sapiens [8]): 1880
